Laboratory results: ChEMBL document CHEMBL1275459 (2008)
In brackets after ≈: the same amount, converted by molar mass.

Legend:
[1] = test system: Klebsiella pneumoniae; test: Antimicrobial activity against ciprofloxacin-resistant Klebsiella pneumoniae isolate 95 harboring GyrA Ser83Leu, Asp78Asn, Ala171Ser and Val198Ile mutant gene by agar dilution method; type: functional
[2] = test system: Klebsiella pneumoniae; test: Antimicrobial activity against ciprofloxacin-resistant Klebsiella pneumoniae isolate 863 harboring GyrA Ser83Leu, Asp78Asn, Ala171Ser and Val198Ile mutant gene by agar dilution method; type: functional
[3] = test system: Klebsiella pneumoniae; test: Antimicrobial activity against ciprofloxacin-susceptible Klebsiella pneumoniae isolate 760 by agar dilution method; type: functional
[4] = test system: Klebsiella pneumoniae; test: Antimicrobial activity against ciprofloxacin-resistant Klebsiella pneumoniae isolate 205 harboring GyrA Ser83Leu, Asp78Asn, Ala171Ser and Val198Ile mutant gene by agar dilution method; type: functional
[5] = test system: Klebsiella pneumoniae; test: Antimicrobial activity against ciprofloxacin-susceptible Klebsiella pneumoniae isolate 840 harboring GyrA Ala171Ser, Leu187Ile and Val198Ile mutant gene by agar dilution method; type: functional
[6] = test system: Klebsiella pneumoniae; test: Antimicrobial activity against ciprofloxacin-resistant Klebsiella pneumoniae isolate 103 harboring GyrA Ser83Leu, Asp78Asn, Ala171Ser and Val198Ile mutant gene by agar dilution method; type: functional
[7] = test system: Klebsiella pneumoniae; test: Antimicrobial activity against ciprofloxacin-susceptible Klebsiella pneumoniae isolate 685 harboring GyrA Ala171Ser, Leu187Ile and Val198Ile mutant gene by agar dilution method; type: functional
[8] = test system: Klebsiella pneumoniae; test: Antimicrobial activity against ciprofloxacin-resistant Klebsiella pneumoniae isolate 719 harboring GyrA Ser83Leu, Asp78Asn, Ala171Ser and Val198Ile mutant gene by agar dilution method; type: functional
[9] = test system: Klebsiella pneumoniae; test: Antimicrobial activity against ciprofloxacin-susceptible Klebsiella pneumoniae isolate 577 by agar dilution method; type: functional
Outline: (§1)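 MIC read by agar dilution on Mueller-Hinton agar following CLSI (formerly NCCLS) recommendations. K. pneumoniae isolates were identified with the API 20E system and confirmed as nonduplicated by randomly amplified polymorphic DNA analysis.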

[10] = test system: Klebsiella pneumoniae; test: Antimicrobial activity against ciprofloxacin-resistant Klebsiella pneumoniae isolate 3 harboring GyrA Ser83Leu, Asp78Asn, Ala171Ser and Val198Ile mutant gene by agar dilution method; type: functional
[11] = test system: Klebsiella pneumoniae; test: Antimicrobial activity against ciprofloxacin-resistant Klebsiella pneumoniae isolate 721 harboring GyrA Ala171Ser, Leu187Ile and Val198Ile mutant gene by agar dilution method; type: functional
[12] = test system: Klebsiella pneumoniae; test: Antimicrobial activity against ciprofloxacin-resistant Klebsiella pneumoniae isolate 149 harboring GyrA Ser83Leu, Asp78Asn, Ala171Ser and Val198Ile mutant gene by agar dilution method; type: functional
[13] = test system: Klebsiella pneumoniae; test: Antimicrobial activity against ciprofloxacin-intermediate resistant Klebsiella pneumoniae isolate 753 harboring GyrA Ser83Ile mutant gene by agar dilution method; type: functional
[14] = test system: Klebsiella pneumoniae; test: Antimicrobial activity against ciprofloxacin-resistant Klebsiella pneumoniae isolate 94 harboring GyrA Ser83Leu, Asp78Asn, Ala171Ser and Val198Ile mutant gene by agar dilution method; type: functional
[15] = test system: Klebsiella pneumoniae; test: Antimicrobial activity against ciprofloxacin-resistant Klebsiella pneumoniae isolate 769 harboring GyrA Ser83Ile and Gly177Arg mutant gene by agar dilution method; type: functional
[16] = test system: Klebsiella pneumoniae; test: Antimicrobial activity against ciprofloxacin-susceptible Klebsiella pneumoniae isolate 517 harboring GyrA Ala171Ser, Leu187Ile and Val198Ile mutant gene by agar dilution method; type: functional
[17] = test system: Klebsiella pneumoniae; test: Antimicrobial activity against ciprofloxacin-susceptible Klebsiella pneumoniae isolate 724 harboring GyrA Ser83Ile mutant gene by agar dilution method; type: functional
[18] = test system: Klebsiella pneumoniae; test: Antimicrobial activity against ciprofloxacin-resistant Klebsiella pneumoniae isolate 234 harboring GyrA Ser83Leu, Asp78Asn, Ala171Ser and Val198Ile mutant gene by agar dilution method; type: functional
[19] = test system: Klebsiella pneumoniae; test: Antimicrobial activity against ciprofloxacin-resistant Klebsiella pneumoniae isolate 827 harboring GyrA Ser83Ile mutant gene by agar dilution method; type: functional
[20] = test system: Klebsiella pneumoniae; test: Antimicrobial activity against ciprofloxacin-resistant Klebsiella pneumoniae isolate 663 harboring GyrA Ser83Leu, Asp78Asn, Ala171Ser and Val198Ile mutant gene by agar dilution method; type: functional
[21] = test system: Klebsiella pneumoniae; test: Antimicrobial activity against ciprofloxacin-intermediate resistant Klebsiella pneumoniae isolate 715 by agar dilution method; type: functional
[22] = test system: Klebsiella pneumoniae; test: Antimicrobial activity against ciprofloxacin-susceptible Klebsiella pneumoniae isolate 212 harboring GyrA Ala171Ser, Leu187Ile and Val198Ile mutant gene by agar dilution method; type: functional
[23] = test system: Klebsiella pneumoniae; test: Antimicrobial activity against ciprofloxacin-susceptible Klebsiella pneumoniae isolate 738 by agar dilution method; type: functional; outline: as §1
[24] = test system: Klebsiella pneumoniae; test: Antimicrobial activity against ciprofloxacin-resistant Klebsiella pneumoniae isolate 772 harboring GyrA Ser83Ile mutant gene by agar dilution method; type: functional
[25] = test system: Klebsiella pneumoniae; test: Antimicrobial activity against ciprofloxacin-resistant Klebsiella pneumoniae isolate 779 harboring GyrA Ser83Leu, Asp78Asn, Ala171Ser and Val198Ile mutant gene by agar dilution method; type: functional
[26] = test system: Klebsiella pneumoniae; test: Antimicrobial activity against ciprofloxacin-susceptible Klebsiella pneumoniae isolate 838 harboring GyrA Ser83Tyr, Ala171Ser, Leu187Ile and Val198Ile mutant gene by agar dilution method; type: functional
[27] = test system: Klebsiella pneumoniae; test: Antimicrobial activity against ciprofloxacin-intermediate resistant Klebsiella pneumoniae isolate 21 by agar dilution method; type: functional
[28] = test system: Klebsiella pneumoniae; test: Antimicrobial activity against ciprofloxacin-susceptible Klebsiella pneumoniae isolate 182 harboring GyrA Ser83Thr and Ala171Ser mutant gene by agar dilution method; type: functional
[29] = test system: Klebsiella pneumoniae; test: Antimicrobial activity against ciprofloxacin-susceptible Klebsiella pneumoniae isolate 737 harboring GyrA Ser83Leu and Val198Ile mutant gene by agar dilution method; type: functional
[30] = test system: Klebsiella pneumoniae; test: Antimicrobial activity against ciprofloxacin-resistant Klebsiella pneumoniae isolate 828 harboring GyrA Ser83Ile and Gly177Arg mutant gene by agar dilution method; type: functional
[31] = test system: Klebsiella pneumoniae; test: Antimicrobial activity against ciprofloxacin-resistant Klebsiella pneumoniae isolate 27 harboring GyrA Ser83Leu, Asp78Asn, Ala171Ser and Val198Ile mutant gene by agar dilution method; type: functional
[32] = test system: Klebsiella pneumoniae; test: Antimicrobial activity against ciprofloxacin-resistant Klebsiella pneumoniae isolate 836 by agar dilution method; type: functional
[33] = test system: Klebsiella pneumoniae; test: Antimicrobial activity against ciprofloxacin-susceptible Klebsiella pneumoniae isolate 49 harboring GyrA Asp87Asn, Arg154Ser and Ala171Ser mutant gene by agar dilution method; type: functional
[34] = test system: Klebsiella pneumoniae; test: microbe, parasite or virus in culture; settings: isolate 29
[35] = test system: Klebsiella pneumoniae; test: microbe, parasite or virus in culture; settings: isolate 24
[36] = test system: Klebsiella pneumoniae; test: microbe, parasite or virus in culture; settings: isolate 3
[37] = test system: Klebsiella pneumoniae; test: microbe, parasite or virus in culture; settings: isolate 16
[38] = test system: Klebsiella pneumoniae; test: microbe, parasite or virus in culture; settings: isolate 19

Row | Structure (SMILES) | MIC [1] [µg/mL] | MIC [2] [µg/mL] | MIC [3] [µg/mL] | MIC [4] [µg/mL] | MIC [5] [µg/mL] | MIC [6] [µg/mL] | MIC [7] [µg/mL] | MIC [8] [µg/mL] | MIC [9] [µg/mL] | MIC [10] [µg/mL] | MIC [11] [µg/mL] | MIC [12] [µg/mL] | MIC [13] [µg/mL] | MIC [14] [µg/mL] | MIC [15] [µg/mL] | MIC [16] [µg/mL] | MIC [17] [µg/mL] | MIC [18] [µg/mL] | MIC [19] [µg/mL] | MIC [20] [µg/mL] | also measured
1 | CCn1cc(C(=O)O)c(=O)c2ccc(C)nc21 [NALIDIXIC ACID] | > 512 | > 512 | 4 (≈ 17.2 µM) | > 512 | 16 (≈ 68.9 µM) | > 512 | > 512 | > 512 | 4 (≈ 17.2 µM) | > 512 | > 512 | > 512 | > 512 | > 512 | > 512 | 8 (≈ 34.4 µM) | 8 (≈ 34.4 µM) | > 512 | > 512 | > 512 | MIC [21]: 16 µg/mL (≈ 68.9 µM); MIC [22]: 16 µg/mL (≈ 68.9 µM); MIC [23]: 8 µg/mL (≈ 34.4 µM); MIC [24]: > 512 µg/mL; MIC [25]: > 512 µg/mL; MIC [26]: 256 µg/mL (≈ 1100 µM); MIC [27]: 16 µg/mL (≈ 68.9 µM); MIC [28]: 4 µg/mL (≈ 17.2 µM); MIC [29]: 8 µg/mL (≈ 34.4 µM); MIC [30]: > 512 µg/mL; MIC [31]: > 512 µg/mL; MIC [32]: > 512 µg/mL; MIC [33]: > 512 µg/mL
2 | O=C(O)c1cn(C2CC2)c2cc(N3CCNCC3)c(F)cc2c1=O [CIPROFLOXACIN] | 128 (≈ 386 µM) | 128 (≈ 386 µM) | < 0.0312 | 4 (≈ 12.1 µM) | 1 (≈ 3.02 µM) | 64 (≈ 193 µM) | 0.125 (≈ 0.377 µM) | 8 (≈ 24.1 µM) | 0.125 (≈ 0.377 µM) | 16 (≈ 48.3 µM) | 8 (≈ 24.1 µM) | 64 (≈ 193 µM) | 2 (≈ 6.04 µM) | 32 (≈ 96.6 µM) | 32 (≈ 96.6 µM) | < 0.0312 | < 0.0312 | 16 (≈ 48.3 µM) | 32 (≈ 96.6 µM) | 64 (≈ 193 µM) | MIC [34]: 16 µg/mL (≈ 48.3 µM); MIC [35]: 32 µg/mL (≈ 96.6 µM); MIC [36]: 16 µg/mL (≈ 48.3 µM); MIC [37]: 4 µg/mL (≈ 12.1 µM); MIC [21]: 2 µg/mL (≈ 6.04 µM); MIC [22]: < 0.0312 µg/mL; MIC [23]: 1 µg/mL (≈ 3.02 µM); MIC [38]: 8 µg/mL (≈ 24.1 µM); MIC [24]: 32 µg/mL (≈ 96.6 µM); MIC [25]: 32 µg/mL (≈ 96.6 µM); MIC [26]: 1 µg/mL (≈ 3.02 µM); MIC [27]: 2 µg/mL (≈ 6.04 µM); MIC [28]: < 0.0312 µg/mL; MIC [29]: < 0.0312 µg/mL; MIC [30]: 32 µg/mL (≈ 96.6 µM); MIC [31]: 8 µg/mL (≈ 24.1 µM); MIC [32]: 4 µg/mL (≈ 12.1 µM); MIC [33]: 0.5 µg/mL (≈ 1.51 µM)
